Data reported in ChEMBL document CHEMBL1140689, “Benzyl amide-ketoacid inhibitors of HIV-integrase” (Bioorg Med Chem Lett, 2007).

Test system: Human immunodeficiency virus 1
Assay: Antiviral activity against luciferase containing HIV1 NL4-3 virus in MT2 cells
Assay type: functional, organism-based
Conditions: Human immunodeficiency virus 1, NL4-3, MT2

| EC50 [nM] | Structure (SMILES) |
| --- | --- |
| 1200 | CC1(C)OC(=O)/C(=C/C(=O)NCc2ccc(F)cc2)O1 |
| 5900 | O=C(/C=C(\O)C(=O)O)NCc1ccc(F)cc1 |
| 600 | CN(Cc1ccc(F)cc1)C(=O)/C=C(\O)C(=O)O |

Target: not listed separately
Assay: Inhibition of HIV1 recombinant integrase
Parameters: species or system Human immunodeficiency virus 1
Conditions: not given
Outline: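 Strand-transfer scintillation proximity readout. 5 pmol biotin-labeled substrate DNA bound to 100 μg streptavidin SPA beads. Recombinant integrase (0.26 ng) loaded onto the beads for 90 min at 37 °C, and unbound enzyme washed off. Inhibitors then added with 0.1 fmol 33P-labeled target DNA. Reaction stopped with EDTA (10 mM final). Integration measured as scintillation CPM.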

| Structure (SMILES) | IC50 [nM] |
| --- | --- |
| Cc1ccccc1CNC(=O)/C=C(\O)C(=O)O | 1300 |
| O=C(/C=C(\O)C(=O)O)NCc1ccc([N+](=O)[O-])cc1 | 2100 |
| O=C(/C=C(\O)C(=O)O)NCc1cccc(F)c1 | 1200 |
| O=C(/C=C(\O)C(=O)O)NCc1ccc(F)cc1 | 200 |
| CN(Cc1ccc(F)cc1)C(=O)/C=C(\O)C(=O)O | 110 |
| CC(C)(C)c1ccc(CNC(=O)/C=C(\O)C(=O)O)cc1 | 180000 |
| Cc1ccc(CNC(=O)/C=C(\O)C(=O)O)cc1F | 200 |
| Cc1ccc(CNC(=O)/C=C(\O)C(=O)O)cc1 | 1400 |
| COc1ccccc1CNC(=O)/C=C(\O)C(=O)O | 500 |
| C[C@H](NC(=O)/C=C(\O)C(=O)O)c1ccccc1 | 24000 |
| COc1cccc(CNC(=O)/C=C(\O)C(=O)O)c1 | 2400 |
| COc1ccc(CNC(=O)/C=C(\O)C(=O)O)cc1 | 4200 |
| O=C(/C=C(\O)C(=O)O)NCc1ccc(Cl)nc1 | 700 |
| O=C(/C=C(\O)C(=O)O)NCc1ccccc1F | 1800 |
| CC(NC(=O)/C=C(\O)C(=O)O)c1ccc(F)cc1 (centres undefined) | 3000 |
| O=C(/C=C(\O)C(=O)O)NCc1ccccc1Cl | 1700 |
| Cc1cccc(CNC(=O)/C=C(\O)C(=O)O)c1 | 300 |

Now from value to compound:

| IC50 [nM] | Structure (SMILES) |
| --- | --- |
| 1700 | O=C(/C=C(\O)C(=O)O)NCc1cc(F)cc(F)c1 |
| 200 | O=C(/C=C(\O)C(=O)O)NCc1cccc(Cl)c1Cl |
| 300 | O=C(/C=C(\O)C(=O)O)NCc1ccccc1 |
| 600 | O=C(/C=C(\O)C(=O)O)NCc1cccc(Cl)c1 |
| 7500 | COc1ccc(CNC(=O)/C=C(\O)C(=O)O)c(OC)c1 |
| 300 | COc1ccc(CNC(=O)/C=C(\O)C(=O)O)cc1Cl |
| > 300000 | C[C@@H](NC(=O)/C=C(\O)C(=O)O)c1ccccc1 |
| 1100 | O=C(/C=C(\O)C(=O)O)NCc1ccc(Cl)cc1 |
| 9000 | O=C(/C=C(\O)C(=O)O)NCc1ccc(C(F)(F)F)cc1 |
